Source: ChEMBL document CHEMBL4393712, “Discovery of chalcone-modified estradiol analogs as antitumour agents that Inhibit tumour angiogenesis and epithelial to mesenchymal transition” (Eur J Med Chem, 2019)
Activity calls are given as the source filed them. The calls are words filed in the database; no cut-off is given here.

Experiments:
[1] = test system: HET-1A; test: Cytotoxicity against human HET-1A cells assessed as reduction in cell viability measured after 48 to 72 hrs by MTT assay; assay type: cell-based
Procedure, shortened: (§1)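 Cells seeded at 3 × 10^3 per well in 96-well plates, incubated overnight, then given fresh medium with a range of drug concentrations for 48 h or 72 h. MTT added (final 500 µg/mL) for 4 h, formazan dissolved in DMSO, absorbance at 570 nm; IC50 derived. Mean ± SD of 3 independent tests.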

[2] = test system: MDA-MB-231; test: Cytotoxicity against human MDA-MB-231 cells assessed as reduction in cell viability measured after 48 to 72 hrs by MTT assay; assay type: cell-based; procedure, shortened: as §1
[3] = test system: B16; test: Antitumour activity against mouse B16 cells assessed as cell growth inhibition measured after 72 hrs by SRB assay; assay type: functional, cell-based; details: B16, 72 h
Procedure, shortened: (§2)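 Exponentially growing cells trypsinized, seeded at 5 × 10^4 cells/mL in 96-well plates, cultured overnight, then exposed to compounds for 72 h. Cells fixed with 10% TCA 1 h, stained with SRB 15 min, dye dissolved in Tris-HCl, absorbance read; 50% growth-inhibitory concentration calculated.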

[4] = test system: ECa-109 cell line; test: Antitumour activity against human EC109 cells assessed as cell growth inhibition measured after 72 hrs by SRB assay; assay type: functional, cell-based; details: ECa-109, 72 h; procedure, shortened: as §2
[5] = test system: MGC-803; test: Antitumour activity against human MGC803 cells assessed as cell growth inhibition measured after 72 hrs by SRB assay; assay type: functional, cell-based; details: MGC-803, 72 h; procedure, shortened: as §2
[6] = test system: SMMC-7721; test: Antitumour activity against human SMMC7721 cells assessed as cell growth inhibition measured after 72 hrs by SRB assay; assay type: functional, cell-based; details: SMMC-7721, 72 h; procedure, shortened: as §2
[7] = test system: Chorioallantoic membrane; test: Antiangiogenic activity in chicken chorioallantoic membrane assessed as reduction in neovascularization at 50 ug/ml measured after 72 hrs by CAM assay; assay type: functional; details: Gallus gallus
Procedure, shortened: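 Fertilized chicken eggs incubated 6 days at 37 °C; shell windowed and CAM treated (compounds and controls at […] as printed; saline vehicle control). Eggs re-incubated humidified; membranes fixed and harvested after 72 h. Angiogenesis scored by counting blood vessels and imaging neovascular zones; ten eggs per group.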

[8] = test system: MCF7; test: Antitumour activity against human MCF7 cells xenografted in nude mouse assessed as decrease in tumour volume at 22.5 to 45 mg/kg/day, ip administered for 21 days; assay type: functional, organism-based
Procedure, shortened: (§3)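 Nude mice (male/female, 4–6 weeks) injected subcutaneously in right forelimb with 5 × 10^7 MCF-7 cells in 200 µL saline; at mean tumour 100 mm3 randomized (n = 5/group): saline 0.2 mL/day, 22.5 or 45 mg/kg/day ip for 21 days. Body weight and tumour volume (length × width²/2) every other day; tumours weighed at day 21.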

[9] = test system: MCF7; test: Antitumour activity against human MCF7 cells xenografted in nude mouse assessed as decrease in tumour weight at 22.5 to 45 mg/kg/day, ip administered for 21 days; assay type: functional, organism-based; procedure, shortened: as §3
[10] = Toxicity in nude mouse xenografted with human MCF7 cells assessed as increase in body weight at 22.5 to 45 mg/kg/day, ip administered for 21 days; assay type: organism-based; details: in vivo, 504 h; procedure, shortened: as §3
[11] = Toxicity in nude mouse xenografted with human MCF7 cells assessed as effect on spleen morphological changes at 22.5 to 45 mg/kg/day, ip administered for 21 days by HE staining analysis; assay type: organism-based; details: in vivo, 504 h
[12] = Toxicity in nude mouse xenografted with human MCF7 cells assessed as effect on lung morphological changes at 22.5 to 45 mg/kg/day, ip administered for 21 days by HE staining analysis; assay type: organism-based; details: in vivo, 504 h
[13] = Toxicity in nude mouse xenografted with human MCF7 cells assessed as effect on kidney morphological changes at 22.5 to 45 mg/kg/day, ip administered for 21 days by HE staining analysis; assay type: organism-based; details: in vivo, 504 h
[14] = Toxicity in nude mouse xenografted with human MCF7 cells assessed as liver edema at 22.5 to 45 mg/kg/day, ip administered for 21 days by HE staining analysis; assay type: organism-based; details: in vivo, 504 h
[15] = Hepatotoxicity in nude mouse xenografted with human MCF7 cells assessed as slight increase in serum alkaline phosphatase level at 22.5 to 45 mg/kg/day, ip administered for 21 days by biochemical automatic analyzer; assay type: toxicity, organism-based; details: in vivo, 504 h
[16] = test system: PC-3; test: Cytotoxicity against human PC3 cells assessed as reduction in cell viability measured after 48 to 72 hrs by MTT assay; assay type: cell-based; procedure, shortened: as §1
[17] = test system: HUVEC; test: Antimigratory activity against HUVEC at 2 to 10 uM measured after 48 hrs by wound healing assay; assay type: functional, cell-based; details: Homo sapiens
Procedure, shortened: (§4)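 Cells seeded in 6-well plates, monolayer scratched with pipette tip, washed twice, kept in medium with 2% FBS. Gaps imaged, then drug added (0, 2 or 10 µM for HUVEC and MCF-7); gaps re-imaged after 48 h and migration rate calculated. Three independent experiments; one-way ANOVA.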

[18] = test system: HUVEC; test: Reduction in VEGFR expression in HUVEC at 2 to 10 uM after 48 hrs by Western blot analysis; assay type: functional, cell-based; details: Homo sapiens
Procedure, shortened: (§5)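 HUVECs grown in RPMI 1640 with 10% FBS, 37 °C, 5% CO2; treated with no drug, 2 or 10 µM for 48 h. Lysed in RIPA with protease/phosphatase inhibitors on ice 30 min, protein by BCA, 8% SDS-PAGE, PVDF transfer, milk block, primary antibody overnight 4 °C, secondary 2 h RT; ECL detection, densitometry. Probed VEGF-R, FAK, p-FAK, SHC.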

[19] = target: Focal adhesion kinase 1 (Homo sapiens) (UniProt Q05397); test: Reduction in FAK phosphorylation in HUVEC at 2 to 10 uM after 48 hrs by Western blot analysis; assay type: cell-based; procedure, shortened: as §5
Chain of Focal adhesion kinase 1 (Homo sapiens) (Q05397 2-1052 limits assumed): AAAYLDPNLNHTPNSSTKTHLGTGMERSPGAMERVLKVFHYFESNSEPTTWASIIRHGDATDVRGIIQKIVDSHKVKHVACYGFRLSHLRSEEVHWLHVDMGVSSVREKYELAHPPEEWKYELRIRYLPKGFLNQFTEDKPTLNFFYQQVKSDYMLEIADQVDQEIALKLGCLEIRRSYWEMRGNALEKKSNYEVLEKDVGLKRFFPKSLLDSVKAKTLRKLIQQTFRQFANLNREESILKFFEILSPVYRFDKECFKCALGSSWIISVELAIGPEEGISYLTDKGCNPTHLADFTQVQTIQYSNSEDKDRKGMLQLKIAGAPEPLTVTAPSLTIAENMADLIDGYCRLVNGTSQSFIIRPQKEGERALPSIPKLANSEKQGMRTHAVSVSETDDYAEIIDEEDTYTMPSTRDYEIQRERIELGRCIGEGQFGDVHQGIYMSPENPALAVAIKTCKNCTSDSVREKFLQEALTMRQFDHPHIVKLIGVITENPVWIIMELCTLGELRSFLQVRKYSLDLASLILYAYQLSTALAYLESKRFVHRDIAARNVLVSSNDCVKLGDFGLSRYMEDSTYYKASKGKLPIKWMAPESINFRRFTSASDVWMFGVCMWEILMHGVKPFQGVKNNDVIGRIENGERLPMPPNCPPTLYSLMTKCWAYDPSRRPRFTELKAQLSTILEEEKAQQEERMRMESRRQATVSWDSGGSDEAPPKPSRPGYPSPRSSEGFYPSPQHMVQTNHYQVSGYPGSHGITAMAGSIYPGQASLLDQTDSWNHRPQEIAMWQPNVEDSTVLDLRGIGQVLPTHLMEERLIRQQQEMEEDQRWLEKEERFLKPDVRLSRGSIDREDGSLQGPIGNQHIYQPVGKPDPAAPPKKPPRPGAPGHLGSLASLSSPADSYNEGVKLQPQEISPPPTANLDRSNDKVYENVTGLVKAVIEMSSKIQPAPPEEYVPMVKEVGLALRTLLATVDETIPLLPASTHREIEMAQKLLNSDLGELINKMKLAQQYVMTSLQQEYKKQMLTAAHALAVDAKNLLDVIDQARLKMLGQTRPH

[20] = test system: HUVEC; test: Reduction in SHC expression in HUVEC at 2 to 10 uM after 48 hrs by Western blot analysis; assay type: functional, cell-based; details: Homo sapiens; procedure, shortened: as §5
[21] = test system: HUVEC; test: Antimigratory activity against HUVEC at 2 to 10 uM measured after 24 hrs by transwell assay; assay type: functional, cell-based; details: Homo sapiens
Procedure, shortened: (§6)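 Cells seeded on upper side of polycarbonate transwell filters in serum-free medium, drug at 0, 2 or 10 µM; complete serum-containing medium in lower chamber as chemoattractant. After 24 h migrated cells fixed in 4% paraformaldehyde 20 min, crystal violet stained 20 min, imaged and counted. Three independent experiments.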

[22] = test system: MCF7; test: Antimigratory activity against human MCF7 cells at 2 to 10 uM measured after 48 hrs by wound healing assay; assay type: functional, cell-based; procedure, shortened: as §4
[23] = test system: MCF7; test: Inhibition of epithelial-mesenchymal transition in human MCF7 cells assessed as increase in ZO-1 expression level at 2 to 10 uM after 48 hrs by Western blot analysis; assay type: functional, cell-based
Procedure, shortened: (§7)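 MCF-7 cells in RPMI 1640 with 10% FBS, 37 °C, 5% CO2, exposed to no drug, 2 or 10 µM for 48 h. RIPA lysates, BCA quantitation, 8% SDS-PAGE, PVDF transfer, primary antibodies overnight 4 °C, secondary 2 h RT, ECL and densitometry for ZO-1, E-cadherin, N-cadherin, vimentin. Mean ± SD of 3 independent tests.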

[24] = test system: MCF7; test: Inhibition of epithelial-mesenchymal transition in human MCF7 cells assessed as increase in E-cadherin expression level at 2 to 10 uM after 48 hrs by Western blot analysis; assay type: functional, cell-based; procedure, shortened: as §7
[25] = test system: HUVEC; test: Effect on FAK expression in HUVEC at 2 to 10 uM after 48 hrs by Western blot analysis; assay type: functional, cell-based; details: Homo sapiens; procedure, shortened: as §5
[26] = test system: MCF7; test: Antimigratory activity against human MCF7 cells at 2 to 10 uM measured after 24 hrs by transwell assay; assay type: functional, cell-based; procedure, shortened: as §6

COc1cc2c(cc1O)CC[C@@H]1[C@@H]2CC[C@]2(C)C(=O)/C(=C/c3ccc(Cl)cc3)C[C@@H]12
IC50 [1]: > 100 µM | IC50 [2]: 78.6 µM | IC50 [3]: 17.9 µM | IC50 [4]: 14.7 µM | IC50 [5]: 14.9 µM | IC50 [6]: 4.3 µM | inhibition [7]: Active | inhibition [8]: Active | inhibition [9]: Active | Activity [10]: Non-Toxic | Activity [11]: Non-Toxic | Activity [12]: Non-Toxic | Activity [13]: Non-Toxic | Activity [14]: Toxic | Activity [15]: Toxic | Activity [16]: Toxic | Activity [17]: Active | inhibition [18]: Active | inhibition [19]: Active | inhibition [20]: Active | Activity [21]: Active | Activity [22]: Active | inhibition [23]: Active | inhibition [24]: Active | Activity [25]: inactive | Activity [26]: Active
